Assay results: ChEMBL document CHEMBL2417357, “Synthesis and antiprotozoal activities of benzyl phenyl ether diamidine derivatives” (Eur J Med Chem, 2013)
The source made the active and inactive calls. The calls are words filed in the database; no cut-off is given here.

Tests used:
[1] = test system: L6; assay: Cytotoxicity against rat L6 cells after 72 hrs by Alamar blue assay; format: cell-based; details: L6, 72 h
How it was run: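 Rat L6 myoblast cells; cytotoxic IC50 taken as the average of duplicate determinations.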

[2] = test system: Leishmania donovani; assay: Antileishmanial activity against amastigotes of Leishmania donovani MHOM/SD/62/IS-CL2D; format: functional, organism-based
How it was run: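 Axenic amastigotes of L. donovani MHOM/SD/62/IS-CL2D; IC50 taken as the average of at least two determinations.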

[3] = Selectivity index, ratio of IC50 for rat L6 cells to IC50 for amastigotes of Leishmania donovani; format: toxicity, cell-based; details: read-out: Ratio IC50
How it was run: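 SI = IC50 in rat L6 myoblasts / IC50 against L. donovani MHOM/SD/62/IS-CL2D axenic amastigotes. The amastigote IC50 is the average of at least two determinations; the L6 IC50 is the average of duplicates.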

[4] = Selectivity index, ratio of IC50 for rat L6 cells to IC50 for chloroquine-resistant Plasmodium falciparum K1; format: toxicity, cell-based; details: read-out: Ratio IC50
How it was run: (§1)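 SI = IC50 in rat L6 myoblasts / IC50 against the parasite (T. b. rhodesiense STIB900 or P. falciparum K1). Each IC50 is the average of duplicate determinations.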

[5] = test system: Plasmodium falciparum; assay: Antiplasmodial activity against chloroquine-resistant Plasmodium falciparum K1; format: functional, organism-based
How it was run: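 Chloroquine-resistant K1 strain tested in vitro. IC50 is the average of duplicate determinations.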

[6] = Selectivity index, ratio of IC50 for rat L6 cells to IC50 for Trypanosoma brucei rhodesiense STIB900; format: toxicity, cell-based; details: read-out: Ratio IC50; how it was run: as §1
[7] = test system: Trypanosoma brucei rhodesiense; assay: Antitrypanosomal activity against Trypanosoma brucei rhodesiense STIB900 after 72 hrs by Alamar blue assay; format: functional, organism-based; details: STIB900, 72 h
[8] = test system: Trypanosoma brucei rhodesiense; assay: Antitrypanosomal activity against Trypanosoma brucei rhodesiense STIB900 infected in NMRI mouse assessed as mean survival days at 5 mg/kg, ip administered for 4 days; format: functional; details: route intraperitoneal
How it was run: (§2)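 Female NMRI mice, acute infection model with T. b. rhodesiense STIB900. Compound given as a single daily dose for four days, intraperitoneally or orally. Cure means survival to 60 days post-infection without parasitaemia relapse. Mean survival recorded in days.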

[9] = test system: Trypanosoma brucei rhodesiense; assay: Antitrypanosomal activity against Trypanosoma brucei rhodesiense STIB900 infected in NMRI mouse assessed as cured animal at 25 mg/kg, po administered for 4 days; format: functional, organism-based; design: dose 25 mg/kg
How it was run: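 Acute model in female NMRI mice infected with T. b. rhodesiense STIB900. Single daily doses given for four days, intraperitoneally or orally. Mice surviving 60 days post-infection without parasitaemia relapse counted as cured; result reported as cured/infected out of 4 mice per group, with mean survival in days.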

[10] = test system: Trypanosoma brucei rhodesiense; assay: Antitrypanosomal activity against Trypanosoma brucei rhodesiense STIB900 infected in NMRI mouse assessed as mean survival days at 25 mg/kg, po administered for 4 days; format: functional; how it was run: as §2

Row | Compound | IC50 [1] | IC50 [2] | selectivity ratio [3] | selectivity ratio [4] | IC50 [5] | selectivity ratio [6] | IC50 [7] | MSD [8] | Activity [9] | MSD [10]
1 | N=C(N)c1cc(I)c(OCc2cccc([N+](=O)[O-])c2)c(I)c1 | 7.72 µM | 34.3 µM | < 1 | 26 | 0.296 µM | 3 | 2.66 µM | – | – | –
2 | N=C(N)c1cccc(COc2cccc([N+](=O)[O-])c2)c1 | 104 µM | – | – | < 34 | > 3.07 µM | 14 | 7.28 µM | – | – | –
3 | N=C(N)c1cccc(COc2ccc(C(=N)N)cc2Br)c1 | 15.7 µM | 1.86 µM | 8 | 302 | 0.052 µM | 3410 | 0.005 µM | >37.5 days | – | –
4 | N=C(N)c1cccc(OCc2cccc([N+](=O)[O-])c2)c1 | 78.9 µM | – | – | < 25 | > 3.16 µM | 164 | 0.481 µM | – | – | –
5 | CO/N=C(\N)c1ccc(COc2c(OC)cc(/C(N)=N/OC)cc2OC)cc1.Cl.Cl | > 190 µM | 100 µM | > 2 | – | > 10.6 µM | > 1 | 129 µM | – | inactive | 11.75 days
6 | CC(C)NC(=N)c1ccc(COc2ccc(C(=N)NC(C)C)cc2)cc1 | > 144 µM | 26.6 µM | > 5 | > 7370 | 0.02 µM | > 107 | 1.35 µM | – | – | –
7 | COc1cc(/C(N)=N/O)cc(OC)c1OCc1ccc(/C(N)=N/O)cc1.Cl.Cl | 56.8 µM | 34.1 µM | 1.67 | 5.11 | 11.1 µM | < 1 | 161 µM | – | inactive | 14.5 days
8 | CO/N=C(\N)c1cccc(COc2c(Br)cc(/C(N)=N/OC)cc2Br)c1.Cl.Cl | 54.7 µM | > 50 µM | < 1 | 8 | 6.79 µM | < 1 | 69.7 µM | – | inactive | >31.5 days
9 | N=C(N)c1cccc(OCc2ccccc2)c1 | 156 µM | – | – | < 41 | > 3.81 µM | 17 | 9.32 µM | – | – | –
10 | N=C(N)c1cccc(COc2ccc(C(=N)N)cc2I)c1 | 6.06 µM | 1.27 µM | 5 | 477 | 0.013 µM | 1190 | 0.005 µM | >31.25 days | – | –
11 | CO/N=C(\N)c1cccc(COc2c(I)cc(/C(N)=N/OC)cc2I)c1.Cl.Cl | 27.5 µM | 44.2 µM | < 1 | < 4 | > 7.1 µM | 1 | 26.3 µM | – | inactive | 19.75 days
12 | CO/N=C(\N)c1ccc(COc2ccc(/C(N)=N/OC)cc2I)cc1.Cl.Cl | 86.6 µM | – | – | < 8 | > 10.3 µM | 2 | 50.4 µM | – | inactive | 29.75 days
13 | CO/N=C(\N)c1cccc(COc2c(Br)cc(/C(N)=N/OC)cc2OC)c1.Cl.Cl | 70.5 µM | > 100 µM | < 1 | 21 | 3.35 µM | < 1 | 81.5 µM | – | – | >52.25 days
14 | N=C(N)c1ccc(COc2ccc(C(=N)N)cc2I)cc1 | 5.3 µM | 1.94 µM | 3 | 898 | 0.006 µM | 312 | 0.017 µM | >41.5 days | – | –
15 | COc1cc(/C(N)=N/O)cc(OC)c1OCc1cccc(/C(N)=N/O)c1.Cl.Cl | 70.7 µM | > 100 µM | < 1 | < 6 | > 11.5 µM | < 1 | 157 µM | – | inactive | 16.5 days
16 | C[C@@H]1CC[C@H]2[C@@H](C)C(=O)O[C@@H]3O[C@@]4(C)CC[C@@H]1[C@]32OO4 [ARTEMISININ] | > 319 µM | – | – | – | 0.0041 µM | – | – | – | – | –
17 | N=C(N)c1ccc(-c2ccc(-c3ccc(C(=N)N)cc3)o2)cc1 [FURAMIDINE] | – | – | – | – | – | – | – | >46 days | – | –
18 | N=C(N)c1ccc(COc2ccccc2)cc1 | 167 µM | – | – | < 47 | > 3.56 µM | 45 | 3.71 µM | – | – | –

Row | Compound | IC50 [1] | IC50 [2] | selectivity ratio [3] | selectivity ratio [4] | IC50 [5] | selectivity ratio [6] | IC50 [7] | MSD [8] | Activity [9] | MSD [10]
19 | CO/N=C(\N)c1cccc(COc2ccc(/C(N)=N/OC)cc2Cl)c1.Cl.Cl.Cl | 89.6 µM | > 100 µM | < 1 | < 9 | > 10.2 µM | 3 | 26.1 µM | – | inactive | 29.25 days
20 | CO/N=C(\N)c1cccc(COc2c(I)cc(/C(N)=N/OC)cc2OC)c1.Cl.Cl | 81.4 µM | > 100 µM | < 1 | 73 | 1.12 µM | 1 | 75.1 µM | – | – | 40.25 days
21 | N=C(N)c1ccc(OCc2ccc([N+](=O)[O-])cc2)c(I)c1 | 10.7 µM | > 50 µM | < 1 | 11 | 0.951 µM | 6 | 1.9 µM | – | – | –
22 | N=C(N)c1ccc(OCc2ccccc2)cc1 | 127 µM | – | – | < 36 | > 3.56 µM | 69 | 1.84 µM | – | – | –
23 | N=C(N)c1ccc(COc2ccc(Cl)cc2)cc1 | 20.7 µM | – | – | < 6 | > 3.36 µM | 8 | 2.71 µM | – | – | –
24 | N=C(N)c1ccc(COc2ccc(C(=N)N)cc2Cl)cc1 | 3.2 µM | 2.89 µM | 1 | 552 | 0.006 µM | 147 | 0.022 µM | >51 days | – | –
25 | N=C(N)c1ccc(COc2ccc(N)cc2)cc1 | > 271 µM | – | – | > 106 | 2.56 µM | > 90 | 3 µM | – | – | –
26 | COc1ccc(OCc2ccc(C(=N)N)cc2)cc1 | 143 µM | – | – | < 42 | > 3.42 µM | 36 | 3.95 µM | – | – | –
27 | N=C(N)c1ccc(OCCCCCOc2ccc(C(=N)N)cc2)cc1 [PENTAMIDINE] | – | – | – | – | – | – | – | >38 days | – | –
28 | Cl.Cl.Cl.N/C(=N\O)c1cccc(COc2ccc(/C(N)=N/O)cc2Cl)c1 | 2.26 µM | > 100 µM | < 1 | < 1 | > 11.2 µM | < 1 | 49.2 µM | – | – | >39 days
29 | Cl.Cl.Cl.Cl.N/C(=N\O)c1cccc(COc2c(Cl)cc(/C(N)=N/O)cc2Cl)c1 | 14.4 µM | > 100 µM | < 1 | 1 | 11.5 µM | < 1 | 26.4 µM | – | – | >53.25 days
30 | CC(C)c1ccc(OCc2ccc(C(=N)N)cc2)cc1 | 5.36 µM | 49.5 µM | < 1 | 3 | 2.37 µM | 4 | 1.29 µM | – | – | –
31 | N=C(N)c1ccc(COc2cccc([N+](=O)[O-])c2)cc1 | 57.8 µM | – | – | < 18 | > 3.25 µM | 27 | 2.12 µM | – | – | –
32 | CO/N=C(\N)c1ccc(COc2ccc(/C(N)=N/OC)cc2)cc1.Cl.Cl | > 224 µM | > 100 µM | 2 | – | 5.78 µM | – | > 224 µM | – | inactive | 13.25 days
33 | CO/N=C(\N)c1ccc(COc2ccc(/C(N)=N/OC)cc2Br)cc1.Cl.Cl | 101 µM | > 100 µM | < 1 | < 10 | > 10.2 µM | 5 | 18.8 µM | – | – | >32.5 days
34 | N=C(N)c1ccc(COc2ccc([N+](=O)[O-])cc2)cc1 | 79.2 µM | – | – | < 26 | > 3.07 µM | 18 | 4.41 µM | – | – | –
35 | CO/N=C(\N)c1cccc(COc2c(OC)cc(/C(N)=N/OC)cc2OC)c1.Cl.Cl | > 188 µM | > 100 µM | < 2 | – | > 10.4 µM | > 1 | 109 µM | – | inactive | 15 days
